CHO parental Ca = counter-screen for OX1R antagonists: effect in parental CHO cells; parental CHO-K1, ATP-induced calcium, Fluo-8 fluorescence; inhibition, % at 5.6 µM; actives 0.63% (n = 330,000); AID 463079;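 active = inhibition above that plate's mean sample inhibition plus 3 SD, cut at about 26% in these data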;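 also: 0% = ATP-challenged DMSO wells and 100% = DMSO wells without ATP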
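Material – parental CHO cells · Reagent – ATP stimulus · Compound – single nominal dose of 5.6 µM per compound · Detection – Fluo-8 fluorescence · Read-out basis – percent inhibition of calcium signal · Controls – ATP-challenged DMSO wells low, unchallenged DMSO wells high · Repeats – no replicates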
TAAR1 ag = agonists of human TAAR1; CHO RD-HGA16 TAAR1, Fluo-8 calcium fluorescence; vehicle wells 0%, saturating PEA agonist 100%; AID 624467; actives 0.99% (n = 360,000); activation, % at 3 µM;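 active = activation above the mean activation of all test compounds in the run plus 3 SD, cut at about 38% in these data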
Target sequence (Q96RJ0 whole entry, looked up): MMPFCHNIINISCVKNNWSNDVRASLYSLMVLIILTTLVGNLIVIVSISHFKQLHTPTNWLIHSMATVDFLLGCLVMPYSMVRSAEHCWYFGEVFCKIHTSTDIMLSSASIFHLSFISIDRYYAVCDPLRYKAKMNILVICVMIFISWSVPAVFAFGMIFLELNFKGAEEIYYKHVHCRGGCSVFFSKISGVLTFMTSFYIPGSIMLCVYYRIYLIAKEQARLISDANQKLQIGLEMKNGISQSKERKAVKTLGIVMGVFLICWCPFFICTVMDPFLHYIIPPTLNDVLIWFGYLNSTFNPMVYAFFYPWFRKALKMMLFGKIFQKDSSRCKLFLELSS
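Benchmarks: low control DMSO, high control PEA (EC100); System: CHO RD-HGA16 cells carrying human TAAR1 plus Gα16; Detection: Fluo-8 fluorescence, 5 s baseline then 140 s kinetic read; Schedule: 17-24 h plating, Fluo-8 75 min 37 °C, 30 min RT; Read-out basis: % activation from peak over basal fluorescence ratio, DMSO-to-PEA scaled.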
OX1R antag-1 = blocks the human orexin 1 receptor; O43613; OX1R-expressing cells, FRET antagonist read-out; inhibition, % at 6.6 µM; actives 1.8% (n = 330,000); in the data active = inhibition mostly above about 38%, no sharp cut-off; inactive = mostly below about 40%;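 also: 0% = agonist challenge alone and 100% = reference antagonist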
GPR7 antag = blocks human GPR7 receptor signaling. AID 1861. GPR7-expressing cells, fluorescence antagonist assay. actives 1.1% (n = 290,000). inhibition, % at 4.4 µM; in the data active = inhibition above about 16%, passing the limit was not always enough;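 also: cells stimulated with the agonist NPW; 0% = agonist with vehicle and 100% = vehicle without agonist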
OX1R antag-2 = antagonists of human orexin 1 receptor | CHO/OX1R cells, Fluo-8 calcium fluorescence, orexin A | actives 0.43% (n = 330,000) | O43613 | inhibition, % at 5 µM | AID 434989;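 active = inhibition above its plate's threshold, mean inhibition of all tested compounds on the plate plus 3 SD, cut at about 37% in these data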;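 also: 0% = orexin A challenge wells and 100% = SB-334867-A antagonist wells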
TAAR1 antag = human TAAR1 antagonism; CHO RD-HGA16 TAAR1, Fluo-8 calcium fluorescence, antagonist; inhibition, % at 3 µM; actives 1.5% (n = 360,000); AID 624466;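 active = inhibition above a per-plate cutoff, the mean inhibition of test compounds on that plate plus 3 SD, cut at about 49% in these data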;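 also: 0% = DMSO plus EC80 beta-PEA response and 100% = DMSO alone without agonist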
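Material: RD-HGA16 CHO cells with stable hTAAR1 and Gα16; Dosing: single nominal final test compound concentration of 3 µM; Schedule: seeding 17-24 h prior, 75-min 37 °C, 30-min RT dye loading; Detection: kinetic Fluo-8 calcium fluorescence measurement; Measure: % inhibition from peak post-agonist over basal fluorescence ratio; Benchmarks: vehicle and agonist controls.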
* = called active by the depositor. This is a sample that favours compounds with a hit; in the whole collection about 4.6% have one here.

Screening CCOc1ccc2c(c1)sc(N)[n+]2Cc1cc(C)cc2cccnc12 returned CHO parental Ca -8, TAAR1 ag 25, OX1R antag-1 11, GPR7 antag 35*, OX1R antag-2 -10 and TAAR1 antag -7.
For COc1cccc(/C=N/NC(=O)N/N=C/c2cccc(OC)c2O)c1O the results were CHO parental Ca -10, TAAR1 ag 10, OX1R antag-1 -1, GPR7 antag -22, OX1R antag-2 -26 and TAAR1 antag 33.
COC(=O)C1=C(C)N(Cc2ccc(F)cc2)C(=S)NC1c1ccc(Cl)cc1 (configuration not stated) was read as TAAR1 ag -1 and TAAR1 antag 17.
`Cc1ccc(CNC(=O)c2oc3ccc(S(=O)(=O)N4CCC5(CC4)OCCO5)cc3c2C)cc1` gave CHO parental Ca 1, TAAR1 ag 13, OX1R antag-1 36, GPR7 antag 0, OX1R antag-2 -18 and TAAR1 antag 57*.
CCOC(=O)Cn1c(=O)oc2cc(S(=O)(=O)NC3CCCc4ccccc43)ccc21 (configuration not stated) was read as CHO parental Ca 14, TAAR1 ag 2, OX1R antag-1 8, GPR7 antag 28*, OX1R antag-2 -8 and TAAR1 antag 19.
Screening CCCCC[C@H](C)N1C[C@@H](COCc2ccccc2)Oc2cc(N3CCC[C@H]3C(N)=O)ccc2S1(=O)=O returned TAAR1 ag 39* and TAAR1 antag -32.
Screening O=C(NCCN1CCc2ccccc2C1)C1CCN(S(=O)(=O)N2CCCCC2)CC1 returned CHO parental Ca -10, TAAR1 ag 6, OX1R antag-1 10, GPR7 antag 20*, OX1R antag-2 -18 and TAAR1 antag 6.
`C[C@@H](C(=O)NCc1ccccn1)[C@H]1C[C@]1(C)[C@H](NC(=O)OCc1ccccc1)c1ccccc1` gave CHO parental Ca -25, TAAR1 ag 16, OX1R antag-1 21, GPR7 antag 2, OX1R antag-2 -22 and TAAR1 antag 49*.
For COc1cc(OC)c(C(=O)O/N=C(\N)c2ccc(C)cc2)cc1OC the results were CHO parental Ca -15, TAAR1 ag -2, OX1R antag-1 36*, GPR7 antag 11, OX1R antag-2 -23 and TAAR1 antag -4.
For CCc1ccc(/C=C/C(=O)C2C(=O)c3ccccc3C2=O)cc1 the results were CHO parental Ca 35*, TAAR1 ag 21, OX1R antag-1 22, GPR7 antag 4, OX1R antag-2 8 and TAAR1 antag 14.
CC(=O)Nc1cccc(-c2ccnc3c2CC(C(=O)Nc2ccc(C(C)C)cc2)O3)c1 (configuration not stated) was read as TAAR1 ag 5 and TAAR1 antag 30.
For CC(=O)Nc1cccc(-c2cc(NC(C)=O)c3ncc(-c4cccc(C(F)(F)F)c4)n3c2)c1 the results were TAAR1 ag 17 and TAAR1 antag 50*.
`CC(C)(C)c1cc(C(=O)N/N=C/c2ccccn2)n[nH]1` gave CHO parental Ca -10, TAAR1 ag 1, OX1R antag-1 8, GPR7 antag -8, OX1R antag-2 -19 and TAAR1 antag 0.
`O=C(NCc1ccc(F)cc1)C(=O)NCC1OCCN1S(=O)(=O)c1cc(F)ccc1F` (configuration not stated) gave TAAR1 ag 0 and TAAR1 antag 6.
C#CCN(C[C@H]1[C@H](OC(=O)NCC2CCCCC2)[C@H](OC(=O)NCC2CCCCC2)C[C@@H](C(=O)OC)[C@H]1C(=O)OC)S(=O)(=O)c1ccc(C)cc1 was read as TAAR1 ag 30 and TAAR1 antag -7.
For O=C1Nc2ccc(S(=O)(=O)N3CCCC3C(=O)O)c3cccc1c23 (configuration not stated) the results were CHO parental Ca -9, TAAR1 ag 1, OX1R antag-1 38*, GPR7 antag -4, OX1R antag-2 -10 and TAAR1 antag -18.
Cc1ccc(S(=O)(=O)/N=C2/NC(=O)/C(=C\c3ccco3)S2)cc1 was read as CHO parental Ca -19, TAAR1 ag 6, OX1R antag-1 41, GPR7 antag -4, OX1R antag-2 -12 and TAAR1 antag -8.
`O=C(N/C=C/n1cnc2cc(C(F)(F)F)ccc21)c1ccccc1` gave CHO parental Ca 51*, TAAR1 ag -1, OX1R antag-1 26, GPR7 antag -4, OX1R antag-2 -51 and TAAR1 antag 1.
For CC(C)(C)c1ccc(NC(=O)COC(=O)c2ccc3ncsc3c2)cc1 the results were CHO parental Ca -11, TAAR1 ag 6, OX1R antag-1 4, OX1R antag-2 -4 and TAAR1 antag -2.
For CC[C@H](C)[C@@H](C(=O)NCCCCCCCCCCC(=O)N1CCN(C(=O)OC(C)(C)C)CC1)n1cc(CCCCCNC(=O)OC(C)(C)C)nn1 the results were CHO parental Ca 43*, TAAR1 ag 18, OX1R antag-1 13, OX1R antag-2 32 and TAAR1 antag 60*.
For COc1ccc(NC(=O)Cn2nnc(-c3ccccc3NS(=O)(=O)c3ccccc3)n2)cc1 the results were CHO parental Ca 43*, OX1R antag-1 26, GPR7 antag -5 and OX1R antag-2 23.
Screening COc1ccc(N(CC(=O)NC2CCCCCC2)S(=O)(=O)c2ccccc2)cc1Cl returned CHO parental Ca -13, TAAR1 ag -2, OX1R antag-1 26, GPR7 antag 3, OX1R antag-2 -13 and TAAR1 antag -6.
`COc1cccc(OC)c1C(=O)Nc1ccc2c3c(cccc13)CC2` gave CHO parental Ca -19, TAAR1 ag 5, OX1R antag-1 29, GPR7 antag -2, OX1R antag-2 -27 and TAAR1 antag -31.
Screening CCCCc1c(-c2ccccc2OC)ncn1CCc1ccccc1OC returned TAAR1 ag 48* and TAAR1 antag 28.
For CC(C)(C)[C@@H]1COC(=O)[C@@H](Cc2ccc(F)cc2)CC/C=C\C[C@@H](CC(=O)N(CCO)Cc2ccccc2)C(=O)N1 the results were CHO parental Ca -9, TAAR1 ag 9, OX1R antag-1 10, OX1R antag-2 -23 and TAAR1 antag 5.
For O=C(COC(=O)/C=C/c1ccc(Cl)cc1)Nc1ccc2c(c1)OCCO2 the results were CHO parental Ca 5, TAAR1 ag 42*, OX1R antag-1 11, GPR7 antag -8, OX1R antag-2 -15 and TAAR1 antag 54*.
Screening O=C(NCCc1ccccc1)C1CCN(C(=O)N2CCOc3ccccc32)CC1 returned CHO parental Ca -7, TAAR1 ag 18, OX1R antag-1 7, GPR7 antag 4, OX1R antag-2 -13 and TAAR1 antag -15.
For CN(C)Cc1csc(NC(=O)Nc2ccccc2Oc2ccccc2)n1 the results were TAAR1 ag 10 and TAAR1 antag -15.
